We go through 5 compounds from publication PMC4261236 (Journal of Medicinal Chemistry, 2014).

The subject of data set [1] is sstr2-transfected HCT116 tumor-bearing female nu/nu mice. Nature of the data set: Biodistribution in tumor-bearing mice. It counts as in vivo. The conditions noted are these: for tumor uptake blocked by co-injected Y3-TATE: 4 h p.i., 20 μg Y3-TATE co-injected; for blood clearance (in words): 1 to 4 h p.i.
In data set [2] the test system is sstr2-transfected HCT116 tumor-bearing mice. As to the kind of experiment: Small animal PET/CT imaging. It counts as in vivo. As to conditions: 2 h p.i.; for tumor SUV: PET/CT; for tumor SUV, blocked: unlabeled Y3-TATE co-injected to block.
In data set [3] the test system is sstr2-transfected HCT116 cells. Nature of the data set: Cell internalization assay. Type of data set: cell-based, Human. The conditions noted are these: for maximum internalized tracer: after 2 h at 37 °C, 4 nM tracer. The method in brief:
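sstr2-transfected HCT116 cells (Iscove's, 10% FBS, 1 mM Zeocin) in 12-well plates with 64Cu-labelled tracer at 4 nM final (labelled at >98% yield, used without purification). Surface-bound and internalized activity gamma-counted at 15, 30, 60, 120 and 240 min. Nonspecific binding from 1000-fold excess Y3-TATE. Values normalized to added activity and to BCA protein (%ID/mg).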

The nature of data set [4]: Biodistribution in tumor-bearing mice. It counts as in vivo. The conditions noted are these: mouse, liver, intravenous, 1.85 MBq.

Consider ^64Cu-CB-TE1A1P–Y3-TATE [^64Cu-1A1P], for which the “tumor-to-blood ratio (in words)” value in data set [1] (1, 4 and 24 h p.i.) was “significantly higher than both ^64Cu-AP-1 and ^64Cu-KP-1 at all time points”. For the same compound, the “tumor uptake (in words)” value in data set [1] (4 and 24 h p.i.) was “significantly higher tumor uptake than ^64Cu-KP-1 and ^64Cu-AP-1”. Further, the “tumor uptake blocked by co-injected Y3-TATE” value (“tumor uptake blocked” for short) in data set [1] is 95%. For the same compound, in data set [2], the “tumor SUV” value came to 2.8 ± 0.4 and the “tumor SUV, blocked” value was found to be 0.19 ± 0.02.
As for `C[C@@H](O)[C@H](NC(=O)[C@@H]1CSSC[C@H](NC(=O)[C@@H](Cc2ccccc2)NC(=O)CCCCCn2nnc3c2-c2ccccc2N(C(=O)CCNC(=O)CN2CCCN4CCN(CCCN(CP(=O)(O)O)CC4)CC2)Cc2ccccc2-3)C(=O)N[C@@H](Cc2ccc(O)cc2)C(=O)N[C@H](Cc2c[nH]c3ccccc23)C(=O)N[C@@H](CCCCN)C(=O)N[C@@H]([C@@H](C)O)C(=O)N1)C(=O)O` (single isomer, unassigned) [^64Cu-AP-3, ^64Cu-CB-TE1A1P–DBCO–Y3-TATE, metal not drawn], in data set [3] (37 °C, up to 4 h), the “internalization (in words)” value is “slower internalization which was not saturated after 4 h”.
In turn, `C[C@@H](O)[C@H](NC(=O)[C@@H]1CSSC[C@H](NC(=O)[C@@H](Cc2ccccc2)NC(=O)CCCCCn2nnc3c2-c2ccccc2N(C(=O)CCNC(=O)CN2CCCN4CCN(CCCN(CP(=O)(O)O)CC4)CC2)Cc2ccccc2-3)C(=O)N[C@@H](Cc2ccc(O)cc2)C(=O)N[C@H](Cc2c[nH]c3ccccc23)C(=O)N[C@@H](CCCCN)C(=O)N[C@@H]([C@@H](C)O)C(=O)N1)C(=O)O` (single isomer, unassigned) [^64Cu-AP-2, ^64Cu-CB-TE1A1P–DBCO–Y3-TATE, metal not drawn] had a maximum internalized tracer in data set [3] of 73 ± 7 %ID/mg.
Broadly, the tissue uptake is the share of the injected amount in each gram of the tissue. Higher therefore signals high uptake. Consider `C[C@@H](O)[C@H](NC(=O)[C@@H]1CSSC[C@H](NC(=O)[C@@H](Cc2ccccc2)NC(=O)CCCCCn2nnc3c2-c2ccccc2N(C(=O)CCNC(=O)CCOCCOCCOCCOCCOCCC(=O)NCCCCC(C(=O)O)N2CCCN4CCN(CCCN(CP(=O)(O)O)CC4)CC2)Cc2ccccc2-3)C(=O)N[C@@H](Cc2ccc(O)cc2)C(=O)N[C@H](Cc2c[nH]c3ccccc23)C(=O)N[C@@H](CCCCN)C(=O)N[C@@H]([C@@H](C)O)C(=O)N1)C(=O)O` (some centres unmarked) [^64Cu-KP-1, ^64Cu-CB-TE1K1P–PEG4–DBCO–Y3-TATE, metal not drawn], for which, in data set [4], the tissue uptake at 24 h was < 1 %ID/g. Further, in data set [1], the “blood clearance (in words)” value was “significantly slower than the blood clearance of ^64Cu-1A1P” and the “tumor uptake blocked” value turned out to be 84%. Besides, in data set [1] (4 and 24 h p.i.), the “liver uptake (in words)” value is “lower uptake in the liver than ^64Cu-AP-1 and ^64Cu-1A1P”. Moreover, in data set [2], the “tumor SUV” value was determined as 3.2 ± 0.2 and the “tumor SUV, blocked” value was 0.21 ± 0.06.
`C[C@@H](O)[C@H](NC(=O)[C@@H]1CSSC[C@H](NC(=O)[C@@H](Cc2ccccc2)NC(=O)CCCCCn2nnc3c2-c2ccccc2N(C(=O)CCNC(=O)CN2CCCN4CCN(CCCN(CP(=O)(O)O)CC4)CC2)Cc2ccccc2-3)C(=O)N[C@@H](Cc2ccc(O)cc2)C(=O)N[C@H](Cc2c[nH]c3ccccc23)C(=O)N[C@@H](CCCCN)C(=O)N[C@@H]([C@@H](C)O)C(=O)N1)C(=O)O` (single isomer, unassigned) [^64Cu-AP-1, ^64Cu-CB-TE1A1P–DBCO–Y3-TATE, metal not drawn] returned a maximum internalized tracer in data set [3] of 45 ± 3 %ID/mg. In addition, the tissue uptake at 24 h in data set [4] was < 1 %ID/g. In addition, in data set [1], the “blood clearance (in words)” value was “significantly slower than the blood clearance of ^64Cu-1A1P” and the “tumor uptake blocked” value came out at 63%. Also, the “liver uptake (in words)” value in data set [1] (1 h p.i.) is “significantly higher than that of ^64Cu-KP-1 and ^64Cu-1A1P”. Also, in data set [2], the “tumor SUV” value was 4.6 ± 0.8 and the “tumor SUV, blocked” value worked out at 0.47 ± 0.18.
